Like-named read-outs stand apart in the source and are kept apart here.
What was measured:
[1] = Stability in aqueous solution at room temperature; format: physicochemical; conditions: for decomposition in aqueous solution: neutral pH, 40 days at room temperature
Ddp1 phosphohydrolase = Ddp1 phosphohydrolase (Saccharomyces cerevisiae, UniProt Q99321); assay: Inhibition of His-Ddp1 mediated Ap5A hydrolysis; format: biochemical, yeast; conditions: for inhibition profile of Ddp1 mediated Ap5A hydrolysis (in words): compared with 5PP-IP5, Figures 5b and S4
Sequence of Ddp1 phosphohydrolase (Q99321 whole entry): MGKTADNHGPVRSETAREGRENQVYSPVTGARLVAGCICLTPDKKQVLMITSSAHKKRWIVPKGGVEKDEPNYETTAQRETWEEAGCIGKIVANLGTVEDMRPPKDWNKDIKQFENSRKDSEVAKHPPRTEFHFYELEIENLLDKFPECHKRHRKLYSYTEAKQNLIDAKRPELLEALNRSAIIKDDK

protein kinase Akt = protein kinase Akt (Homo sapiens, UniProt P31749); assay: Inhibition of Akt phosphorylation at threonine 308 by PDK1; format: biochemical
Sequence of protein kinase Akt (P31749 whole entry): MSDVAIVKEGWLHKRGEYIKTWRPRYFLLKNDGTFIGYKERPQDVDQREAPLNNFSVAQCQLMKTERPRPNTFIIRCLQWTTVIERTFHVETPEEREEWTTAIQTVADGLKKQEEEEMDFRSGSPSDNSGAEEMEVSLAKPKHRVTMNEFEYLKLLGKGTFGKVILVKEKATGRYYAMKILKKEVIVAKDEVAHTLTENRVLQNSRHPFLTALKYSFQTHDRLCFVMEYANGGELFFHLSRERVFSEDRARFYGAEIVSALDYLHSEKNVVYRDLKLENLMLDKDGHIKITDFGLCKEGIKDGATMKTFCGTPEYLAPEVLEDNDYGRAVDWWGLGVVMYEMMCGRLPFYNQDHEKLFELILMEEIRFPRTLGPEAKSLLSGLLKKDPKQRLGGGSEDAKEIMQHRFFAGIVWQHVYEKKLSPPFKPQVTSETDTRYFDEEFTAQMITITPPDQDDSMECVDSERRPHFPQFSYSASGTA
Method in brief: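 Akt Thr308 phosphorylation was detected by Western blot with a phosphospecific antibody, with a total-Akt blot as loading control. IC50 was determined in three independent experiments.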

[2] = 1H and 31P NMR titration in D2O; format: physicochemical; conditions: D2O with 140mM K+, 10mM Na+, 1mM Mg2+, room temperature
Ddp1 = conditions: 30 minutes at 37 °C; ref 22c; cited from earlier work

| decomposition in aqueous solution [1] | inhibition profile of Ddp1 mediated Ap5A hydrolysis (in words) (Ddp1 phosphohydrolase) | pD of ring inversion (conformational change) [2] | SMILES | hydrolysis by Ddp1 (Ddp1) | other results |
| --- | --- | --- | --- | --- | --- |
| no signs of decomposition | very similar inhibition profiles | ~8.8 | O=P(O)(O)CP(=O)(O)O[C@H]1[C@H](OP(=O)(O)O)[C@@H](OP(=O)(O)O)[C@@H](OP(=O)(O)O)[C@@H](OP(=O)(O)O)[C@@H]1OP(=O)(O)O [5PCP-IP5] |  | decomposition at low or high pD ([1]; pD 2.0 or 13.0, 40 days at room temperature): no detectable decomposition; IC50 (protein kinase Akt; read-out: IC50, inhibition of Akt phosphorylation at threonine 308, purified inactive Akt and activated PDK1, three independent experiments): 129 nM |
|  |  | ~8.8 | O=P(O)(O)O[C@H]1[C@@H](OP(=O)(O)O)[C@H](OP(=O)(O)O)[C@@H](OP(=O)(O)OP(=O)(O)O)[C@H](OP(=O)(O)O)[C@H]1OP(=O)(O)O [5PP-IP5, reference compound] | no signs of hydrolysis | IC50 (Ddp1 phosphohydrolase): 2500 nM; IC50 (protein kinase Akt): 217 nM |

Further lines, the compound ahead of its results:

| SMILES | decomposition in aqueous solution [1] | inhibition profile of Ddp1 mediated Ap5A hydrolysis (in words) (Ddp1 phosphohydrolase) | pD of ring inversion (conformational change) [2] | hydrolysis by Ddp1 (Ddp1) | other results |
| --- | --- | --- | --- | --- | --- |
| O=P(O)(O)OC1[C@@H](OP(=O)(O)O)[C@@H](OP(=O)(O)O)C(OP(=O)(O)OP(=O)(O)O)[C@H](OP(=O)(O)O)[C@H]1OP(=O)(O)O (stereo partly shown) [1PP-IP5] |  |  |  | completely hydrolysed to IP6 |  |
| O=P(O)(O)OC1C(OP(=O)(O)O)C(OP(=O)(O)O)C(OP(=O)(O)O)C(OP(=O)(O)O)C1OP(=O)(O)O (stereo not shown) [IP6, inositol hexakisphosphate, reference compound] |  |  |  |  | IC50 in Ddp1 Ap5A hydrolysis relative to 5PP-IP5 (Ddp1 phosphohydrolase; data not shown): more than ten times higher |
| O=P(O)(O)CP(=O)(O)O[C@@H]1[C@@H](OP(=O)(O)O)[C@H](OP(=O)(O)O)[C@H](O)[C@H](OP(=O)(O)O)[C@H]1OP(=O)(O)O [5PCP-IP4] | no signs of decomposition | very similar inhibition profiles |  |  |  |
